# Measurements as given in paper PMC6133080 (European Journal of Drug Metabolism and Pharmacokinetics, 2018).
# Like-named read-outs stand apart in the source and are kept apart here.
# What was measured:
# [1] = Ketoconazole study: safety and tolerability; format: in vivo, human; conditions: for Subjects with abdominal pain upper / Subjects with any AE (s) / Subjects with back pain / Subjects with dizziness / Subjects with dry mouth / Subjects with excoriation / Subjects with fatigue / Subjects with headache / Subjects with nasopharyngitis / Subjects with ocular hyperemia / Subjects with puncture site induration / Subjects with puncture site pain: nintedanib 50 mg single dose, ketoconazole 400 mg once daily for 3 days
# Method in brief: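 Healthy subjects in an open-label 2-way crossover with randomized sequences. The pilot period had 8 subjects and the main period 26 further subjects. Nintedanib 50 mg was given alone and after ketoconazole 400 mg once daily for 3 days (1 h after the last dose in the pilot), with ≥14 days between nintedanib doses. AEs from one drug intake to the next, washout included, were assigned to that treatment period (nintedanib, ketoconazole, or both). Labs, vital signs, 12-lead ECG and physical exam were also recorded.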
# [2] = cited from earlier work
# [3] = format: in vivo, human
# Method in brief: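 Open-label, fixed-sequence, two-period study in 26 healthy subjects. A single oral 150 mg dose was given alone, then the morning after the last of 7 daily oral 600 mg co-drug doses. Doses were ≥14 days apart. Plasma sampled pre-dose to 72 h and assayed by LC-MS/MS. Cmax observed; AUC by linear-up/log-down trapezoidal rule; log values analysed by ANOVA (treatment fixed, subject random), giving geometric mean ratios with 90% CIs.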
# [4] = Rifampicin study: safety and tolerability; format: in vivo, human; conditions: for Subjects with any AE (s) / Subjects with chromaturia / Subjects with cough / Subjects with dermatitis contact / Subjects with diarrhea / Subjects with dizziness / Subjects with dysphagia / Subjects with eye pain / Subjects with fatigue / Subjects with feces discolored / Subjects with feeling hot / Subjects with flatulence / Subjects with headache / Subjects with influenza / Subjects with laceration / Subjects with nausea / Subjects with night sweats / Subjects with oropharyngeal pain / Subjects with pollakiuria / Subjects with rhinitis / Subjects with vessel puncture site paresthesia: nintedanib 150 mg single dose, rifampicin 600 mg once daily for 7 days
# Method in brief: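 26 healthy subjects in an open-label, two-period, fixed-sequence design. A single oral nintedanib 150 mg dose was given alone, then again the morning after the last oral rifampicin 600 mg once-daily dose (7 days), with ≥14 days between nintedanib doses. AEs within 72 h of each nintedanib dose were assigned to that period. AEs later than 72 h after nintedanib alone and before rifampicin started were counted as washout. Labs, vital signs, 12-lead ECG and physical exam were also assessed.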
# esterases = conditions: in vitro; cited from earlier work
# [5] = format: in vivo, human; remark: listed apart in the source
# p-glycoprotein (P-gp) = conditions: cited from earlier work
# CYP = conditions: in vitro; cited from earlier work
# [6] = single dose of nintedanib alone and with ketoconazole
# [7] = co-administration with rifampicin
# [8] = test nintedanib 150 mg + rifampicin 600 mg vs reference nintedanib 150 mg
# [9] = single dose of nintedanib alone and with rifampicin
# [10] = co-administration with ketoconazole
# [11] = test nintedanib 50 mg + ketoconazole 400 mg vs reference nintedanib 50 mg
smiles,measurement,setting,value
COC(=O)c1ccc2c(c1)NC(=O)/C2=C(\Nc1ccc(N(C)C(=O)CN2CCN(C)CC2)cc1)c1ccccc1 [Nintedanib],Subjects with abdominal pain upper,[1],0 n (%)
same,Subjects with any AE (s),[1],8 (25.8) n (%)
same,Subjects with back pain,[1],0 n (%)
same,Subjects with dizziness,[1],1 (3.2) n (%)
same,Subjects with dry mouth,[1],0 n (%)
same,Subjects with excoriation,[1],0 n (%)
same,Subjects with fatigue,[1],1 (3.2) n (%)
same,Subjects with headache,[1],5 (16.1) n (%)
same,Subjects with nasopharyngitis,[1],2 (6.5) n (%)
same,Subjects with ocular hyperemia,[1],1 (3.2) n (%)
same,Subjects with puncture site induration,[1],0 n (%)
same,Subjects with puncture site pain,[1],0 n (%)
same,Serious AEs,[1]; [6],No serious AEs
same,Tolerability,[1]; [6],well tolerated
same,Terminal half-life,[2],10 to 15 h
same,Volume of distribution,[2]; geometric mean,1050 L
same,Percentage absorbed,"[2]; nintedanib 100 mg in healthy volunteers, estimated",23%
same,Absolute bioavailability,[2]; nintedanib 100 mg in healthy volunteers,approximately 5%
same,Time to maximum plasma concentration,[2]; oral administration,2 to 4 h
same,Time to steady state,[2]; oral dosing,≤ 7 days
same,Effect on tmax and t½ of nintedanib,[3]; co-administration of rifampicin,unaffected
same,Reduction of exposure to nintedanib based on AUC,[3]; [7],about 50%
same,Reduction of exposure to nintedanib based on Cmax,[3]; [7],~60%
same,Tmax,"[3]; human, plasma, oral",4 h
same,half-life,"[3]; human, plasma, oral",23.4 h
same,AUC(0-inf),"[3]; human, plasma, po, 150 mg",183 ng·h/mL
same,AUC(0-t),"[3]; human, plasma, po, 150 mg",173 ng·h/mL
same,Cmax,"[3]; human, plasma, po, 150 mg",22.1 ng/mL
same,half-life,"[3]; human, plasma, po, 150 mg",22.5 h
same,"Relative bioavailability, GMR (90% CI) of AUC0–tz",[3]; [8],50.0 (46.9–53.3) %
same,"Relative bioavailability, GMR (90% CI) of AUC0–∞",[3]; [8],50.1 (47.2–53.3) %
same,"Relative bioavailability, GMR (90% CI) of Cmax",[3]; [8],59.8 (53.8–66.4) %
same,Subjects with any AE (s),[4],5 (19.2) n (%)
same,Subjects with chromaturia,[4],0 n (%)
same,Subjects with cough,[4],0 n (%)
same,Subjects with dermatitis contact,[4],0 n (%)
same,Subjects with diarrhea,[4],5 (19.2) n (%)
same,Subjects with dizziness,[4],0 n (%)
same,Subjects with dysphagia,[4],0 n (%)
same,Subjects with eye pain,[4],0 n (%)
same,Subjects with fatigue,[4],0 n (%)
same,Subjects with feces discolored,[4],0 n (%)
same,Subjects with feeling hot,[4],0 n (%)
same,Subjects with flatulence,[4],0 n (%)
same,Subjects with headache,[4],1 (3.8) n (%)
same,Subjects with influenza,[4],0 n (%)
same,Subjects with laceration,[4],0 n (%)
same,Subjects with nausea,[4],0 n (%)
same,Subjects with night sweats,[4],0 n (%)
same,Subjects with oropharyngeal pain,[4],0 n (%)
same,Subjects with pollakiuria,[4],0 n (%)
same,Subjects with rhinitis,[4],0 n (%)
same,Subjects with vessel puncture site paresthesia,[4],0 n (%)
same,Serious AEs,[4]; [9],No serious AEs
same,Tolerability,[4]; [9],well tolerated
same,Share of ester cleavage,esterases,about 25%
same,Effect on tmax and t½ of nintedanib,[5]; co-administration of ketoconazole,unaffected
same,Increase in exposure to nintedanib based on AUC,[5]; [10],about 1.6 fold
same,Increase in exposure to nintedanib based on Cmax,[5]; [10],~1.7 fold
same,Tmax,"[5]; human, plasma, oral",3 h
same,half-life,"[5]; human, plasma, oral",15.6 h
same,AUC(0-inf),"[5]; human, plasma, po, 50 mg",38.6 ng·h/mL
same,AUC(0-t),"[5]; human, plasma, po, 50 mg",35.7 ng·h/mL
same,Cmax,"[5]; human, plasma, po, 50 mg",4.19 ng/mL
same,half-life,"[5]; human, plasma, po, 50 mg",18.1 h
same,"Exposure to nintedanib (AUC0–∞, Cmax, AUC0–tz) higher when co-administered with ketoconazole than alone","[5]; nintedanib 50 mg, ketoconazole 400 mg once daily for 3 days",1.6–1.7 fold
same,"Relative bioavailability, GMR (90% CI) of AUC0–tz",[5]; [11],168.1 (155.3–182.0) %
same,"Relative bioavailability, GMR (90% CI) of AUC0–∞",[5]; [11],160.5 (148.2–173.7) %
same,"Relative bioavailability, GMR (90% CI) of Cmax",[5]; [11],179.6 (157.6–204.8) %
same,Substrate for p-glycoprotein (P-gp),p-glycoprotein (P-gp),substrate
same,Share of CYP-dependent metabolism,CYP,about 5%
CO[C@H]1/C=C/O[C@@]2(C)Oc3c(C)c(O)c4c(O)c(c(/C=N/N5CCN(C)CC5)c(O)c4c3C2=O)NC(=O)/C(C)=C\C=C\[C@H](C)[C@H](O)[C@@H](C)[C@@H](O)[C@@H](C)[C@H](OC(C)=O)[C@@H]1C [Rifampicin],Subjects with any AE (s),[4],25 (100) n (%)
same,Subjects with chromaturia,[4],25 (100) n (%)
same,Subjects with cough,[4],1 (4.0) n (%)
same,Subjects with dermatitis contact,[4],0 n (%)
same,Subjects with diarrhea,[4],1 (4.0) n (%)
same,Subjects with dizziness,[4],2 (8.0) n (%)
same,Subjects with dysphagia,[4],1 (4.0) n (%)
same,Subjects with eye pain,[4],1 (4.0) n (%)
same,Subjects with fatigue,[4],2 (8.0) n (%)
same,Subjects with feces discolored,[4],3 (12.0) n (%)
same,Subjects with feeling hot,[4],1 (4.0) n (%)
same,Subjects with flatulence,[4],2 (8.0) n (%)
same,Subjects with headache,[4],5 (20.0) n (%)
same,Subjects with influenza,[4],0 n (%)
same,Subjects with laceration,[4],1 (4.0) n (%)
same,Subjects with nausea,[4],1 (4.0) n (%)
same,Subjects with night sweats,[4],1 (4.0) n (%)
same,Subjects with oropharyngeal pain,[4],0 n (%)
same,Subjects with pollakiuria,[4],1 (4.0) n (%)
same,Subjects with rhinitis,[4],1 (4.0) n (%)
same,Subjects with vessel puncture site paresthesia,[4],0 n (%)
CC(=O)N1CCN(c2ccc(OCC3COC(Cn4ccnc4)(c4ccc(Cl)cc4Cl)O3)cc2)CC1 (centres unmarked) [Ketoconazole],Subjects with abdominal pain upper,[1],1 (2.9) n (%)
same,Subjects with any AE (s),[1],3 (8.8) n (%)
same,Subjects with back pain,[1],0 n (%)
same,Subjects with dizziness,[1],0 n (%)
same,Subjects with dry mouth,[1],1 (2.9) n (%)
same,Subjects with excoriation,[1],0 n (%)
same,Subjects with fatigue,[1],0 n (%)
same,Subjects with headache,[1],2 (5.9) n (%)
same,Subjects with nasopharyngitis,[1],0 n (%)
same,Subjects with ocular hyperemia,[1],0 n (%)
same,Subjects with puncture site induration,[1],0 n (%)
same,Subjects with puncture site pain,[1],0 n (%)
